Experimental findings from ChEMBL document CHEMBL3102834, “Discovery of 5-substituted pyrrolo[2,3-d]pyrimidine antifolates as dual-acting inhibitors of glycinamide ribonucleotide formyltransferase and 5-aminoimidazole-4-carboxamide ribonucleotide formyltransferase in de novo purine nucleotide biosynthesis: implications of inhibiting …” (J Med Chem, 2013) are described below.

Molecules are shown by their SMILES. Calls of active or inactive are those of the source. The rule behind the calls is not given here.

The inhibition is the relative decrease from the control value, in per cent. A word on the IC50: it is the concentration that gives 50% inhibition. Read a low IC50 as inhibition by little substance.

Assay [1] relates to KB. The assay is described as follows: Cell cycle arrest in human KB cells assessed as accumulation at G2/M phase at 1 uM after 96 hrs by propidium iodide staining-based flow cytometry (reference value: 13.2%). It counts as functional. A general note: A flow cytometer gives signals particle by particle.
The test system of assay [2] is KB. The assay is described as follows: Cytotoxicity against human KB cells expressing human RFC/FRalpha/PCFT after 96 hrs by CellTitre-Blue fluorescence assay in presence of AICA. It counts as functional, cell-based. An outline of the steps: (§1)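 KB cells were grown in FF-RPMI with DFBS and 2 nM LCV, exposed to antifolate (0–1 μM) for 96 h at 37 °C, and read by CellTiter-Blue fluorescence. IC50 was taken from dose–response curves relative to untreated cells. Protection arms added adenosine 60 μM, thymidine 10 μM, AICA 320 μM, or folic acid 200 nM. Means of 3–10 experiments.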

For assay [3], the system named is KB. Kind of assay: Cytotoxicity against human KB cells expressing human RFC/FRalpha/PCFT after 96 hrs by CellTitre-Blue fluorescence assay in presence of adenosine. It counts as functional, cell-based. An outline of the steps: as §1
Assay [4] has as its target T1, Reduced folate transporter (Homo sapiens) (UniProt P41440).
T1 sequence (whole entry): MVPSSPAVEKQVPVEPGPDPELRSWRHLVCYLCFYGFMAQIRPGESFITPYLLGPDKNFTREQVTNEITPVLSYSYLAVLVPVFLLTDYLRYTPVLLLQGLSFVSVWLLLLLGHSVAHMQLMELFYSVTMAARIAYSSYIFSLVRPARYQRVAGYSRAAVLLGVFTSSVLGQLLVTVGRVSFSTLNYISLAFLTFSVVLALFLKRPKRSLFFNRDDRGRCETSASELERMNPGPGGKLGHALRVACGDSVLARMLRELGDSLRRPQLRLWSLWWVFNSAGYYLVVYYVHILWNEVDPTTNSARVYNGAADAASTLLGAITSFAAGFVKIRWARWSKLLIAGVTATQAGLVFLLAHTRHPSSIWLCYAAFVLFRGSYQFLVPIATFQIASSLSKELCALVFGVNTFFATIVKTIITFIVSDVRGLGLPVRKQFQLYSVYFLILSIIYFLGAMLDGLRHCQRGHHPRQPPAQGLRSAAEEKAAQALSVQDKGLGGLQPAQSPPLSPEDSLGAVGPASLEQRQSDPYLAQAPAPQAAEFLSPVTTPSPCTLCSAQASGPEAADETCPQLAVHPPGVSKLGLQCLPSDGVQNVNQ
The assay is described as follows: Inhibition of human RFC expressed in chinese hamster PC43-10 cells assessed as reduction of [3H]MTX uptake at 10 uM after 48 hrs by scintillation counting analysis relative to control. It counts as cell-based. The procedure, abridged:
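PC43-10 CHO cells expressing human RFC (~1.5 × 10^6) were seeded 48 h before assay. Uptake of 0.5 μM [3H]MTX was run in Hank's balanced salts for 2 min at 37 °C, with or without 10 μM unlabelled inhibitor, and stopped with ice-cold PBS. Cells were dissolved in 0.5 N NaOH, counted by scintillation and normalised to Folin-phenol protein (pmol/mg). RFC-null R2 cells gave baseline. Three experiments.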

A short description of assay [5]: Cytotoxicity against chinese hamster R2(VC) cells after 96 hrs by CellTitre-Blue fluorescence assay. Conditions: Cricetulus griseus. The class given is functional, cell-based. An outline of the steps:
(§2)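 CHO sublines were grown in FF-RPMI/DFBS; transfectants were maintained with G418. Cells were exposed to antifolate (0–1 μM) for 96 h at 37 °C with 2 nM LCV (RT16) or 25 nM LCV (R2/PCFT4). PC43-10 cells were grown in standard RPMI1640/DFBS instead. FRα specificity was tested by adding 200 nM folic acid. Viable cells were read by CellTiter-Blue fluorescence (ex 560/em 590), and IC50 was taken from dose–response curves; means of 3–10 experiments.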

The test system of assay [6] is R2. The assay is described as follows: Cytotoxicity against chinese hamster R2 cells expressing human PCFT4 after 96 hrs by CellTitre-Blue fluorescence assay. The class given is functional, cell-based, Cricetulus griseus. The settings on record: R2, 96 h.
Assay [7] in a line: Cytotoxicity against chinese hamster RT16 cells expressing human FRalpha after 96 hrs by CellTitre-Blue fluorescence assay. It counts as functional, cell-based. Conditions: Cricetulus griseus, RT16, 96 h. An outline of the steps:
as §2

The test system of assay [8] is KB. The assay is described as follows: Induction of apoptosis in human KB cells assessed as viable cells at 1 uM after 96 hrs by Annexin V-FITC/7-AAD staining-based flow cytometry (RVB = 89.6%). It counts as functional. The settings on record: read-out: Activity.
Assay [9] relates to R2. The assay is described as follows: Cytotoxicity against chinese hamster R2 cells after 96 hrs by CellTitre-Blue fluorescence assay. Conditions: Cricetulus griseus, R2, 96 h.

Turning to `Nc1nc2[nH]cc(CCCCc3ccc(C(=O)N[C@@H](CCC(=O)O)C(=O)O)cc3)c2c(=O)[nH]1`, in the assay with KB [1], the Activity came to 2.3%. Further, the result in the assay on KB [2] was Active. Moreover, the outcome with KB [3] was inactive. The inhibition in assay [4] was over 90%. The IC50 in assay [5] was over 1000 nM; in the assay with R2 [6], 840 nM; in [7], 8.6 nM; in the assay on R2 [9], over 1000 nM. Also, in the assay with KB [8], the viability at 1 µM was found to be 39%.
